Laboratory results from ChEMBL document CHEMBL5252566, “Antioxidant mechanisms and products of four 4',5,7-trihydroxyflavonoids with different structural types” (RSC Med Chem, 2023).

Legend:
Assay type in all cases: functional
[1] = Antioxidant activity assessed as DPPH radical scavenging activity incubated for 30 mins under dark condition by microplate reader analysis
Outline: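 The radical solution is made from […] methanol solution and mixed with sample dissolved in methanol (ultrasonication at 40 °C). Incubation is 30 min dark at room temperature with read-out at A519. % scavenging vs no-sample blank; IC50 (final concentration giving 50% scavenging) from dose–response curve by linear regression, mean ± SD (n = 3).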

[2] = Antioxidant activity assessed as oxygen scavenging activity measured every 30 sec for 5 min by UV-vis spectrophotometer analysis
Outline: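 Superoxide generation uses pyrogallol autoxidation: sample plus pyrogallol (60 mM stock in 1 mM HCl) in 0.05 M Tris-HCl, pH 7.4. A325 is recorded every 30 s for 5 min. Scavenging comes from the absorbance increase over 5 min relative to no-sample control; IC50 from dose–response curve, mean ± SD (n = 3).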

HT-22 [3] = test: Antioxidant activity in mouse HT-22 cells assessed as OH scavenging activity by chromogenic analysis; set-up: concentration or dose not given beside the values
HT-22 [4] = test: Antioxidant activity in mouse HT-22 cells assessed as OH scavenging activity measured for 24 hrs by CCK-8 analysis
Outline: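 HT22 cells are grown in DMEM/10% FBS at 37 °C, 5% CO2, seeded at 1 × 10^4 per well and left to adhere for 24 h. They are pretreated with sample at 50 μM final for 24 h (model group: medium), then exposed to Fenton reagent (200 μM H2O2 + 200 μM FeCl2) for 24 h. Medium is removed and CCK-8 added for 2 h; survival from A450, five wells per sample.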

[5] = Antioxidant activity assessed as ABTS radical cation scavenging activity incubated for 10 mins under dark condition by microplate reader analysis
Outline: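 ABTS˙+ is generated from 7.4 mM (NH4)2ABTS and 2.6 mM K2S2O8 solutions mixed 1:1 and kept dark at 27 °C for 12 h. It is diluted about 1:20 with water, then mixed with methanolic samples for 10 min dark at 27 °C and read at A734. % scavenging vs no-sample blank; IC50 from dose–response curve by linear regression, mean ± SD (n = 3).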

SMILES	IC50 [1] [µM]	IC50 [2] [µM]	IC50 [5] [µM]	Activity (HT-22 [3]) [%]	Activity (HT-22 [4]) [%]
O=C1C[C@@H](c2ccc(O)cc2)Oc2cc(O)cc(O)c21 [NARINGENIN]	1730	24.2	13	33.85	80.65
O=C1O[C@H]([C@@H](O)CO)C(O)=C1O [ASCORBIC ACID]				84.27	
O=c1c(-c2ccc(O)cc2)coc2cc(O)cc(O)c12 [GENISTEIN]	1230	88.8	10.2	36.39	68.54
O=c1cc(-c2ccc(O)cc2)oc2cc(O)cc(O)c12 [APIGENIN]	2760	68.9	18.2	33.26	73.32

Further lines, with some results ahead:

IC50 [1] [µM]	IC50 [2] [µM]	IC50 [5] [µM]	SMILES	Activity (HT-22 [3]) [%]	Activity (HT-22 [4]) [%]
19.8	963	10.3	Cc1c(C)c2c(c(C)c1O)CCC(C)(C(=O)O)O2 (centres undefined) [TROLOX]		
15.5	81.6	4.73	O=c1c(O)c(-c2ccc(O)cc2)oc2cc(O)cc(O)c12 [KAEMPFEROL]	74.46	69.4
